Shown are actives, neighbours in structure and some others; about 1.2% of the full set was active somewhere.
CaV13 ICDI inh: Disruptors of the CACNA1D IQ motif to Ca2+-dependent inactivation inhibitor domain association, primary screening, Förster resonance energy transfer in intact living …. inhibition, % at 12.3 µM. AID 743397. HEK cells, CFP/YFP FRET ICDI-IQ, plate reader, 10 min; percent FRET-ratio fall versus neutral wells. hit rate 0.098% among 340,000;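 active means mean replicate inhibition of at least 30% and at least 1% of replicates passing that level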;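 further: 0% = median of the neutral control wells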
SR-BI DiI inh: inhibitors of SR-BI mediated HDL lipid uptake, primary screen, ldlA[mSR-BI] cells, fluorescence, single point | Scavenger receptor class B member 1 (Mus musculus), Q61009 | AID 488896, 2010 | ldlA[mSR-BI] CHO cells, DiI-HDL uptake fluorescence, 3 h | inhibition, % at 12.5 µM | hit rate 0.96% among 320,000;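 active means mean replicate inhibition of at least 70% and a set share of replicates each scoring 70 or more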;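 further: 0% = median of neutral control wells and 100% = median of positive control wells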
Target sequence (Q61009 whole entry, looked up): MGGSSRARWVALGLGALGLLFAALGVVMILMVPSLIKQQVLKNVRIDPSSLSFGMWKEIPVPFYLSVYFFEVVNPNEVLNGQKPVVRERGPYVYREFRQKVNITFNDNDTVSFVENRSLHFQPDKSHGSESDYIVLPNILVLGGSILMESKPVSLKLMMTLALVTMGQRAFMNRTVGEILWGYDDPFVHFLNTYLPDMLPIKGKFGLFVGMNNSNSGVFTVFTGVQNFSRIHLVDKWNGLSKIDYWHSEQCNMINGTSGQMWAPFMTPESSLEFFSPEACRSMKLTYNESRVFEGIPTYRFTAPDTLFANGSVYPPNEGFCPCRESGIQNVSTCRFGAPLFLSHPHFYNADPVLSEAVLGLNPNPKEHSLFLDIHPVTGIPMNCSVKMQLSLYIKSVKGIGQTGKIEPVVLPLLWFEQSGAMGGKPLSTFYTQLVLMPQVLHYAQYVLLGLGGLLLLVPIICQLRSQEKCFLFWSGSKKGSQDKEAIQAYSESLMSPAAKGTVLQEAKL
SR-BI DiI-HDL act: activators of SR-BI mediated DiI-HDL uptake, primary screen, ldlA[mSR-BI] CHO cells, DiI fluorescence; AID 504775, 2011; hit rate 0.096% among 320,000; 3 h; 100 = double the neutral-control signal; activation, % at 12.5 µM;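 active means mean replicate activation of at least 60% and every replicate at or above 60%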;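 further: 0% = median plate neutral-control signal and 100% = twice that signal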
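Material: SR-BI-overexpressing, LDLR-lacking CHO cells | Dosing: Single compound concentration, delivered by pin transfer | Probe or stimulus: Labelled HDL, 10 µg/mL | Signal: Bottom-read cell fluorescence after medium removal, ex 550/em 595 nm | Schedule: 3 h, 37 °C | Evaluation: HDL uptake via cellular fluorescence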
FN deposit inh: inhibitors of fibronectin matrix deposition, primary screen, AH1F cells, Alexa488-fibronectin fluorescence, plate reader | AH1F fibroblasts, overnight | inhibition, % at 12.6 µM | hit rate 0.086% among 350,000;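 active means mean inhibition across replicates of 30% or more, regardless of how many single replicates reach that level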;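 further: positive control wells lacked labelled fibronectin entirely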
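Assay system: AH1F fibroblast monolayer, labelled fibronectin deposition. Amount: 10000 cells per well. Also added: labelled fibronectin 24 nM. Compound: single-point pinned compound. Incubation: cell attachment 1 h, compound and FN exposure overnight. Detection: fluorescence after three HBSS washes, excitation 485 nm, emission 525 nm. Read-out: inhibition of fibronectin deposition signal.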
Efflux pump mplx: inhibitors of Candida efflux pumps in yeast, primary screen, S. cerevisiae, Nile Red, multiplex; S. cerevisiae Candida pump triplex; inhibition, % at 10 µM; hit rate 0.44% among 330,000; AID 485275, 2010;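 active means plate passing quality check with inhibition over a set limit, or well fluorescence over plate mean plus 4 SD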;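 further: Nile Red retained in pooled yeast measured as flow cytometry median fluorescence; 0% = buffer negative control and 100% = Enniatin B positive control; higher means more Nile Red kept so more efflux inhibition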
Yeast cmpd fluor: counter-screen for efflux pump inhibitors: compound fluorescence; AID 588517; shares compounds with Efflux pump mplx; S. cerevisiae AD/pABC3, flow cytometry; hit rate 4% among 1,700; fluorescence ratio to DMSO, % at 10 µM;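 active means fluorescence ratio to DMSO above its plate's cutoff, the plate mean ratio plus 5 SD, cut at about 210% in these data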;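 further: unstained yeast with no Nile Red so the signal is compound autofluorescence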
CaMdr1 efflux inh: inhibitors of Candida albicans Mdr1 efflux, confirmation, flow cytometry, singleplex, Cherry Pick1 set; S. cerevisiae AD/CaMDR1, Nile Red efflux; inhibition, % at 10 µM; AID 588518, 2011; shares compounds with Efflux pump mplx; hit rate 1% among 1,700; in the data active means inhibition above about 26%;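 further: 0% = DMSO vehicle and 100% = reference inhibitor; higher means more Nile Red retained so more efflux inhibition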
CaCdr2 efflux inh: inhibitors of Candida albicans Cdr2 efflux pump, confirmation, S. cerevisiae AD/CaCDR2, flow cytometry, cherry pick 1, singleplex; shares compounds with Efflux pump mplx; Nile Red retention; Nile Red retention ratio vs DMSO, % at 10 µM; hit rate 4% among 1,700; AID 588520, 2011; in the data active means Nile Red retention ratio vs DMSO above about 190%;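 further: higher ratio means more blocking of Cdr2 efflux of the dye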
Cdr1 pump inh: inhibitors of Candida albicans Cdr1 efflux pump, confirmation, S. cerevisiae AD/CaCDR1, flow cytometry, cherry pick 1, singleplex; shares compounds with Efflux pump mplx; Nile Red efflux; inhibition, % at 10 µM; hit rate 1% among 1,700; AID 588522, 2011;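 active means inhibition above the screen-wide mean plus twice its standard deviation, cut at about 32% in these data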
An asterisk follows results filed as active; · = not tested or not shown.

SMILES | CaV13 ICDI inh | SR-BI DiI inh | SR-BI DiI-HDL act | FN deposit inh | Efflux pump mplx | Yeast cmpd fluor | CaMdr1 efflux inh | CaCdr2 efflux inh | Cdr1 pump inh
COc1cccc(S(=O)(=O)Nc2ccc3c(c2)C(=O)N(C)[C@H]2CC[C@H](CC(=O)Nc4ccc(C(C)C)cc4)O[C@@H]2CO3)c1 | · | · | · | 11.7 | · | · | · | · | ·
COc1ccc([N+](=O)[O-])cc1NC(=O)Nc1cccc(Cl)c1 | -3.0 | 82.7* | -82.7 | -5.1 | 0.1 | · | · | · | ·
O=C(CSc1nn(-c2ccc(F)cc2)c(=S)s1)N1CCN(C(=O)c2ccco2)CC1 | -9.3 | 69.1 | -69.1 | · | 0.1 | · | · | · | ·
Cc1ccc(S(=O)(=O)Nc2ccc3c(c2)C(=O)N([C@@H](C)CO)C[C@@H](C)[C@@H](CN(C)S(=O)(=O)c2ccc(C)cc2)OCCCC[C@H](C)O3)cc1 | · | · | · | -10.8 | · | · | · | · | ·
S=C(NCC1CCCO1)N1CCc2ccccc2C1 (configuration not stated) | · | -18.4 | 18.4 | · | 0.1 | 95.0 | -0.2 | 89.3 | -0.1
CCC(=O)N(C)C[C@H]1Oc2ncc(C#Cc3ccccc3)cc2C(=O)N([C@H](C)CO)C[C@@H]1C | · | · | · | 13.9 | · | · | · | · | ·
O=C(c1cc(COc2cccc(C(F)(F)F)c2)on1)N1CCCC1 | -4.7 | · | · | -7.5 | · | · | · | · | ·
O=C(Cn1nc(-c2ccc(F)cc2)ccc1=O)Nc1ccc2c(c1)OCCO2 | -5.9 | · | · | -2.8 | 0.0 | · | · | · | ·
Cc1nc(N2CCOCC2)c2c(C)c(C(=O)Nc3ccccc3C(F)(F)F)sc2n1 | -4.8 | 39.5 | -39.5 | -4.7 | 0.7 | · | · | · | ·
COc1ccc(/C=C(\C#N)C(=O)Nc2cccc3ncccc23)cc1OC | -9.4 | · | · | 4.8 | 0.2 | 97.2 | -0.1 | 97.5 | 0.0
C[C@@H]1CN([C@H](C)CO)C(=O)c2cc(NS(=O)(=O)c3ccccc3)ccc2O[C@H]1CN(C)C(=O)Nc1ccc(C(F)(F)F)cc1 | · | · | · | 9.2 | · | · | · | · | ·
COc1ccc(N2CCC(CNC(=O)Nc3ccc(OC)cc3OC)C2)cc1 (configuration not stated) | · | 96.5* | -96.5 | · | 0.1 | · | · | · | ·
CCOc1cc(OCC)cc(C(=O)NCc2ccco2)c1 | -3.2 | 21.7 | -21.7 | 2.6 | 0.0 | · | · | · | ·
O=C(Nc1cccc(C(=O)NC2CC2)c1)c1ccccc1 | -8.5 | -19.5 | 19.5 | -13.6 | · | · | · | · | ·
O=C(O)c1ccc(-c2nc(-c3ccccc3)c(-c3ccccc3)[nH]2)cc1 | -3.1 | 2.3 | -2.3 | 8.0 | 0.1 | · | · | · | ·
O=C(NNC(=O)c1ccccc1OCc1ccccc1)c1ccccc1O | · | 113.9* | -113.9 | · | -0.5 | · | · | · | ·
O=C1/C(=C\c2cc([N+](=O)[O-])ccc2O)SC(=S)N1Cc1ccc(Cl)cc1 | -31.4 | 10.1 | -10.1 | -7.1 | 0.7* | 507.2* | 0.9 | 232.0* | 0.5
CCC(=O)NCCNc1nc2cc(C)c(C)cc2cc1C#N | -5.2 | 29.9 | -29.9 | · | 0.1 | · | · | · | ·
COc1cc2c(cc1OC)/C(=C/C(=O)c1ccc(OC)c([N+](=O)[O-])c1)NCC2 | -4.1 | 85.4* | -85.4 | 17.5 | -0.1 | · | · | · | ·
O=C(N/N=C/c1cc([N+](=O)[O-])ccc1O)c1c[nH]c2ccccc12 | -6.2 | · | · | 7.8 | 0.0 | · | · | · | ·
COC(=O)N(C)C[C@H]1OCc2ccccc2-c2ccccc2C(=O)N([C@H](C)CO)C[C@@H]1C | · | · | · | -1.8 | · | · | · | · | ·
CC(C)NC(=O)N(C)C[C@H]1Oc2c(NS(=O)(=O)c3ccccc3)cccc2C(=O)N([C@@H](C)CO)C[C@H]1C | · | · | · | -7.4 | · | · | · | · | ·
O=C(COC(=O)c1ccncc1)Nc1cc(Cl)ccc1Cl | -8.4 | -12.5 | 12.5 | · | 0.2 | · | · | · | ·
O=C(C[C@H]1C[C@H]2c3cc(NC(=O)Nc4ccccc4)ccc3O[C@H]2[C@@H](CO)O1)NCc1ccncc1 | · | · | · | 0.8 | · | · | · | · | ·
CC(=O)Nc1ccc2c(c1)CC(=O)N(C)C[C@H](C)[C@@H](CN(C)C(=O)OC(C)(C)C)O2 | · | · | · | -14.9 | · | · | · | · | ·
SMILES | CaV13 ICDI inh | SR-BI DiI inh | SR-BI DiI-HDL act | FN deposit inh | Efflux pump mplx | Yeast cmpd fluor | CaMdr1 efflux inh | CaCdr2 efflux inh | Cdr1 pump inh
CO[C@@H]1CN(C)C(=O)c2cc(NS(C)(=O)=O)ccc2OC[C@H](C)N(Cc2cccnc2)C[C@H]1C | · | · | · | 6.5 | · | · | · | · | ·
CC(=O)Nc1ccccc1OCC(=O)NCC(F)(F)F | -4.9 | -7.5 | 7.5 | 1.8 | 0.6* | 107.8 | 0.1 | 108.0 | -0.1
O=C(COC(=O)CC1CCCC1)Nc1ccccc1[N+](=O)[O-] | -4.9 | -12.8 | 12.8 | 2.2 | 0.9* | 88.5 | -0.3 | 99.7 | -0.1
Cc1[nH]n(-c2ccccc2)c(=O)c1/C=N/Nc1nncc(-c2ccccc2)n1 | -7.2 | 91.2* | -91.2 | · | 0.2 | · | · | · | ·
CCOc1cccc(-c2nc(C(N)=O)c3[nH]c(=O)n(-c4cccc(Cl)c4)c3n2)c1O | -5.7 | -8.7 | 8.7 | 13.2 | 0.1 | 105.0 | 0.3 | 122.6 | 0.1
CCOC(=O)C1=C(CS(=O)(=O)c2ccccc2)NC(=O)NC1c1ccccc1 (configuration not stated) | -4.8 | -24.4 | 24.4 | -0.3 | 0.5* | 89.9 | 0.0 | 96.0 | 0.0
CC(C)[C@@H]1CCc2cnnn2COC[C@H](Cc2ccccc2)NC1=O | · | · | · | -28.9 | · | · | · | · | ·
CCCSc1nnc(N)s1 | -3.9 | -11.3 | 11.3 | 1.3 | 18.0* | 118.0 | 1.2 | 155.3 | 1.5
COc1ccc(S(=O)(=O)N2CCOC2CNC(=O)C(=O)NCc2ccccc2Cl)cc1 (configuration not stated) | -10.8 | 9.5 | -9.5 | -10.4 | -3.1 | 98.3 | -0.1 | 100.8 | 0.0
CS(=O)(=O)N1C2CN(CC3CC3)CC1C2c1ccc(Br)cc1 (configuration not stated) | · | · | · | -6.3 | · | · | · | · | ·
